From ChEMBL document CHEMBL1122501, “Potential antiatherosclerotic agents. 2. (Aralkylamino)- and (alkylamino) benzoic acid analogues of cetaben” (1983)

How the values were obtained:
Rattus norvegicus [1] = assay: In vivo Sterol lowering activity at dose as 0.03 % of the diet.; assay type: functional
Procedure, shortened: (§1)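 Male CFE or CD-1 Sprague-Dawley rats, 140-150 g; 8 per control group, 4 per test group. Compound mixed into ground chow (w/w) via MeOH-CHCl3 (1:3) solution, solvent evaporated; controls got solvent-treated chow. Fed ad libitum 5 days, food intake monitored, killed fed and bled. Serum sterols and triglycerides by adapted autoanalyzer methods; mean percent of control, Student's t test.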

Rattus norvegicus [2] = assay: In vivo Sterol lowering activity at dose as 0.10 % of the diet.; assay type: functional; procedure, shortened: as §1
Rattus norvegicus [3] = assay: In vivo Sterol lowering activity at dose as 0.01 % of the diet.; assay type: functional; procedure, shortened: as §1
[4] = target: T1, Sterol O-acyltransferase 1 (Rattus norvegicus) (UniProt O70536); assay: In vitro inhibitory activity against acyl coenzyme A:cholesterol acyltransferase (ACAT); set-up: concentration or dose not given beside the values; details: concentration not given here
T1 sequence (whole entry): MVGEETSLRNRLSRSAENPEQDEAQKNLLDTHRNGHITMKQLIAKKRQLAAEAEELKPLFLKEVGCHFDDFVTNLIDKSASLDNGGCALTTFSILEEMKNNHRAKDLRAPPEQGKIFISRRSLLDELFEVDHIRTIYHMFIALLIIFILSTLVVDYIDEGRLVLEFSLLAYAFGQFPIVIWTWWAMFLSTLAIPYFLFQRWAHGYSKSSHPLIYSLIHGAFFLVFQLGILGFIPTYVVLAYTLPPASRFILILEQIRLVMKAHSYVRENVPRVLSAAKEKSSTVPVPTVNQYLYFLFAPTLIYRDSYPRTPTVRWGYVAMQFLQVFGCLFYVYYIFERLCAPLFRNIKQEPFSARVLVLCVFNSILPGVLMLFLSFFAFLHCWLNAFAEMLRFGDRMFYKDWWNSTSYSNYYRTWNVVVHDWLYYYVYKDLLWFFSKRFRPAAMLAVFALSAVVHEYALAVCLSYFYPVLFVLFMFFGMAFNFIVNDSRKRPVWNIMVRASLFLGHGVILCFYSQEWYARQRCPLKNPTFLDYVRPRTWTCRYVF
Procedure, shortened: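 ACAT enzyme from rat adrenal homogenate in 0.2 M KH2PO4 buffer pH 7.4, 1000g 15 min 5 °C supernatant (microsomal fraction). Supernatant + BSA (50 mg/mL) + compound at final 5.2 μg/mL + buffer preincubated 10 min 37 °C; [14C]oleoyl-CoA (0.4 μCi) added, 30 min 37 °C. Lipids extracted, TLC; cholesteryl ester zone counted. Mean % inhibition vs no-compound control; Student's t test.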

Rattus norvegicus [5] = assay: In vivo Triglyceride lowering activity at dose as 0.03 % of the diet.; assay type: functional; procedure, shortened: as §1
Rattus norvegicus [6] = assay: In vivo Triglyceride lowering activity at dose as 0.01 % of the diet; assay type: functional; procedure, shortened: as §1
Rattus norvegicus [7] = assay: In vivo triglyceride lowering activity, dosed at 0.10 % of the diet.; assay type: functional; procedure, shortened: as §1
Rattus norvegicus [8] = assay: In vivo triglyceride lowering activity, dosed at 0.01 % of the diet.; assay type: functional; procedure, shortened: as §1
Rattus norvegicus [9] = assay: In vivo triglyceride lowering activity, dosed at 0.03 % of the diet; assay type: functional; procedure, shortened: as §1
Rattus norvegicus [10] = assay: In vivo sterol lowering activity dosed at 0.10 % of the diet; assay type: functional; procedure, shortened: as §1
Rattus norvegicus [11] = assay: In vivo Sterol lowering activity at dose as 0.03 % of the diet; assay type: functional; procedure, shortened: as §1
Rattus norvegicus [12] = assay: In vivo triglyceride lowering activity dosed at 0.10 % of the diet; assay type: functional; procedure, shortened: as §1

| Structure (SMILES) | serum sterol level, percent of control (Rattus norvegicus [1]) [%] | serum sterol, percent of control (Rattus norvegicus [2]) [%] | serum sterol, percent of control (Rattus norvegicus [3]) [%] | inhibition [4] [%] | Diet (Rattus norvegicus [5]) [%] | Diet (Rattus norvegicus [6]) [%] | Diet (Rattus norvegicus [7]) [%] | Diet (Rattus norvegicus [8]) [%] | serum triglycerides, percent of control (Rattus norvegicus [9]) [%] | serum sterol, percent of control (Rattus norvegicus [10]) [%] | Diet (Rattus norvegicus [11]) [%] | serum triglycerides, percent of control (Rattus norvegicus [12]) [%] |
| --- | --- | --- | --- | --- | --- | --- | --- | --- | --- | --- | --- | --- |
| CCOC(=O)c1ccc(NCCCc2ccccc2[N+](=O)[O-])cc1 | 96 | 89 | 93 | 9 | 83 | 70 | 68 | – | – | – | – | – |
| CCOC(=O)c1ccc(NCCCc2ccc(Cl)cc2)cc1C(=O)OCC | 99 | 96 | 95 | 54 | 91 | – | 80 | 93 | – | – | – | – |
| O=C(O)c1ccc(NCCCc2ccc([N+](=O)[O-])cc2)cc1 | 91 | 96 | 98 | 18 | 75 | – | 83 | 78 | – | – | – | – |
| O=C(O)c1ccc(NCCCCCCc2cccs2)cc1 | – | – | 90 | 31 | – | 58 | – | – | 63 | 76 | 83 | 57 |
| CCOC(=O)c1ccc(NC(=O)CCc2ccc(C)cc2)cc1 | 99 | 88 | 97 | 25 | 64 | – | 69 | 73 | – | – | – | – |
| CCOC(=O)c1ccc(NC(=O)CCc2ccc(Cl)cc2)cc1 | 107 | 99 | 101 | 30 | 101 | 85 | – | – | – | – | – | 66 |
| CCOC(=O)c1ccc(NCCCc2ccco2)cc1 | 94 | 101 | 96 | 56 | 96 | – | 83 | 90 | – | – | – | – |
| CCOC(=O)c1ccc(NC(=O)CCCCC(=O)c2ccc(Cl)cc2)cc1 | 88 | 90 | 90 | 37 | 131 | – | 96 | 110 | – | – | – | – |
| CCOC(=O)Cc1ccc(NCCCc2ccc(Cl)cc2)cc1 | 91 | 91 | 103 | 91 | – | – | 67 | 119 | 126 | – | – | – |
| CCOC(=O)c1ccc(NC(=O)/C=C/c2ccc(Cl)cc2)cc1 | 107 | 107 | 98 | 51 | 110 | – | 80 | 104 | – | – | – | – |
| O=C(CCCCCc1ccc(Cl)cc1)Nc1ccc(C(=O)O)cc1 | 93 | 99 | 86 | 18 | 104 | – | 90 | 96 | – | – | – | – |
| O=C(O)c1ccc(NCc2ccc(Cl)cc2)cc1 | – | – | 89 | – | 72 | – | – | 98 | – | 71 | 80 | 52 |
| CCOC(=O)c1ccc(NCCCc2ccccc2F)cc1 | 100 | 97 | 104 | 37 | 116 | – | 92 | 106 | – | – | – | – |
| O=C(OCC(O)CO)c1ccc(NCCCc2ccc(Cl)cc2)cc1 (stereo unspecified) | – | – | 97 | 17 | 63 | – | – | 78 | – | 81 | 88 | 57 |
| O=C(O)c1ccc(NCCCc2ccc(F)cc2)cc1 | – | 82 | 83 | 16 | 90 | – | – | 94 | – | – | 82 | 61 |
| O=C(OCC(O)CO)c1ccc(NCCCc2ccccc2)cc1 (stereo unspecified) | 85 | – | 90 | 21 | 92 | 57 | – | – | – | 74 | – | 49 |
| CCOC(=O)c1ccc(NC(=O)CCCCCc2ccc(Cl)cc2)cc1 | 101 | 99 | 93 | 42 | 95 | – | 104 | 96 | – | – | – | – |
| O=C([O-])c1ccc(NCc2ccc(Cl)cc2)cc1.[Na+] | – | 83 | 91 | – | – | – | – | 70 | 61 | – | 90 | 67 |
| O=C(/C=C/c1ccc(Cl)cc1)Nc1ccc(C(=O)O)cc1 | 100 | 120 | 100 | 41 | 109 | – | 116 | 94 | – | – | – | – |
| O=C(CCc1ccc(Cl)cc1)Nc1ccc(C(=O)O)cc1 | 104 | 96 | 104 | 33 | 115 | – | 100 | 100 | – | – | – | – |
| CCOC(=O)c1ccc(NCCc2ccc(Cl)cc2)cc1 | 113 | 97 | 115 | 37 | 90 | 70 | – | – | – | – | – | 60 |
| Nc1ccccc1CCCNc1ccc(C(=O)O)cc1 | 96 | 84 | 121 | 15 | 84 | – | 92 | 99 | – | – | – | – |
| CCOC(=O)c1ccc(NCCCCCC(=O)c2ccc(Cl)cc2)cc1 | 92 | 99 | 98 | 50 | – | – | 79 | 76 | 56 | – | – | – |
| COc1ccc(CCCNc2ccc(C(=O)O)cc2)cc1 | 86 | – | 89 | 38 | 89 | – | 91 | 82 | – | 70 | – | – |
| O=C(O)c1ccc(NCCCc2c(Cl)cccc2Cl)cc1 | – | 106 | – | 21 | – | – | 82 | – | – | – | – | – |
| O=C(O)c1ccc(N(CCCc2ccc(Cl)cc2)CCCc2ccc(Cl)cc2)cc1 | 84 | 98 | 98 | 33 | 91 | – | 85 | 126 | – | – | – | – |
